According to the array DNA melting data of Ke et al. (doi:10.1101/2024.01.08.574731):

Columns and labels:
[1] = folding enthalpy; higher = less favourable; fluorescence melt of hairpins on a sequencing array, two-state fit; conditions: sodium 0.088 M
Procedure, shortened: (§1)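 Bootstrapped two-state fits yielded melting temperature and folding enthalpy for library hairpins. Cy3 fluorescence, with annealed Cy3 and quencher oligos, was imaged on a sequenced MiSeq flow cell in 50 mM Na-HEPES pH 8.0, 25 mM NaCl in 2.5 °C steps up to 60 °C, and normalised to pre-quench Cy3 and to control constructs. Four replicates were combined by inverse variance, and fitted temperatures were raised by 9.35 °C to match UV melts.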

[2] = melting temperature; fluorescence melt of hairpins on a sequencing array, two-state fit, raised by 9.35 °C to match UV melts; conditions: sodium 0.088 M
Procedure, shortened: as §1

Sequence | folding enthalpy [1] [kcal/mol] | Tm [2] [°C]
GGGCAAGGAAACTCGCCC ((((.((....)).)))) | -31.1 | 50.7
GGGCAAGGAAACTTGCTC (.(((((....))))).) | -27.9 | 52.7
GGGCACCGAAAGGTACCC (((.(((....))).))) | -35.1 | 56.7
GGGCACCGAAAGGTTCCC (((.(((....))).))) | -32.4 | 52.5
GGGCACGAAAGTGAACCC ((((((....)))..))) | -16.6 | 51.7
GGGCACGAAAGTGCACCC ((((((....)))..))) | -10.8 | 58.2
GGGCACGAAAGTGGTCCC ((((((....)))..))) | -17.5 | 52.5
GGGCACGAAAGTGTGCCC ((((((....)))..))) | -27.1 | 64.5
GGGCACGGAAACACGCCC ((((..(....)..)))) | -30.7 | 46.2
GGGCAGCGAAAGCTCCC (((.(((....)))))) | -20.3 | 57.3
GGGCATCGAAAGATCCCC (((.(((....))).))) | -19.4 | 48.9
GGGCATGGAAACATGCTC (.(((((....))))).) | -30.1 | 55.4
GGGCCAGGAAACTAGCCC ((((.((....)).)))) | -27.3 | 48.6
GGGCCCGAAAGGGATCCC ((((((....)))..))) | -14.9 | 56.6
GGGCCCGGAAACGAGCCC ((((.((....)).)))) | -47.5 | 57.5
GGGCCGCGAAAGCGCCCC (((.(((....))).))) | -12.4 | 68.8
GGGCCGGGAAACTGGCCC (((((.(....).))))) | -31.9 | 68.9
GGGCCTCCGAAAGGACCC (((..(((....)))))) | -21.2 | 50.1
GGGCCTGGAAACAGGCTC (.(((((....))))).) | -15.9 | 61.6
GGGCGAACGAAAGTTCCC (((..(((....)))))) | -15.4 | 45.2
GGGCGACGAAAGTCACCC (((.(((....))).))) | -43.3 | 61.8
GGGCGCACGAAAGTGCCC (((..(((....)))))) | -12.1 | 57
GGGCGCGAAAGCGAGCCC ((((((....)))..))) | -16.7 | 66.2

Sequence | folding enthalpy [1] [kcal/mol] | Tm [2] [°C]
GGGCGCGAAAGCGATCCC ((((((....)))..))) | -14.3 | 58.5
GGGCGCGAAAGCGCACCC ((((((....)))..))) | -9.21 | 66.3
GGGCGCGAAAGCGGTCCC ((((((....)))..))) | -11.7 | 63.8
GGGCGGTCGAAAGACCCC (((..(((....)))))) | -15.3 | 53.9
GGGCGTCCGAAAGGACCC (((..(((....)))))) | -13.9 | 57.8
GGGCGTGGAAACACACCC (((.(((....))).))) | -40.7 | 51.8
GGGCGTGGAAACATGCCC ((((.((....)).)))) | -42.9 | 63.1
GGGCTACGAAAGTAACCC (((.(((....))).))) | -36.6 | 52
GGGCTACGAAAGTACCC (((.(((....)))))) | -34.9 | 49.6
GGGCTAGGAAACTGGTCC ((.(.((....)).).)) | -33.6 | 41
GGGCTCGAAAGAGAGCCC ((((((....)))..))) | -35.3 | 66.2
GGGCTCGAAAGAGCGCCC ((((((....)))..))) | -10.7 | 56.6
GGGCTCGAAAGAGTTCCC ((((((....)))..))) | -21 | 43.5
GGGCTCGGAAACAAGCCC (((((.(....).))))) | -28.1 | 51.4
GGGCTCGGAAACGAACCC (((.(((....))).))) | -46.9 | 51
GGGCTGCGAAAGCATCCC (((.(((....))).))) | -34.5 | 55.2
GGGCTGGCGAAAGCCCCC (((..(((....)))))) | -12.9 | 52.1
GGGCTTTCGAAAGAACCC (((..(((....)))))) | -40 | 35.7
GGGGAACGAAAGTTTCCC (((.(((....))).))) | -36.8 | 61.1
GGGGACCCGAAAGGGCCC (((..(((....)))))) | -16.4 | 62.3
GGGGACGAAAGTCATCCC ((((((....)))..))) | -12.6 | 45.6
GGGGACGAAAGTCCTCCC ((((((....)))..))) | -10.8 | 48.3
GGGGACGAAAGTCGCCC ((((((....))).))) | -13.9 | 64.9

Sequence | folding enthalpy [1] [kcal/mol] | Tm [2] [°C]
GGGGACGAAAGTCTGCCC ((((((....)))..))) | -14.4 | 44.1
GGGGACGCGAAAGCGCCC (((..(((....)))))) | -12.9 | 60
GGGGATGGAAACGTCTCC ((.((.(....).)).)) | -26 | 36.5
GGGGATTCGAAAGAACCC (((..(((....)))))) | -20.5 | 47.4
GGGGCCGAAAGGCGGCCC ((((((....)))..))) | -15.1 | 68.2
GGGGCCGCGAAAGCGCCC (((..(((....)))))) | -11 | 66
GGGGCCGGAAACAGCCCC (((((.(....).))))) | -41.3 | 57
GGGGCCGGAAACGGCCTC (.(((((....))))).) | -10.4 | 69.2
GGGGCGACGAAAGTCCCC (((..(((....)))))) | -16.4 | 56
GGGGCGGCGAAAGCCCCC (((..(((....)))))) | -16.6 | 64
GGGGCGGGAAACCACCCC ((((.((....)).)))) | -52 | 55
GGGGCTACGAAAGTACCC (((..(((....)))))) | -22.1 | 48
GGGGCTCCGAAAGGACCC (((..(((....)))))) | -35.3 | 56.9
GGGGCTGCGAAAGCACCC (((..(((....)))))) | -24.5 | 62.5
GGGGCTGGAAACAACCCC ((((.((....)).)))) | -41.2 | 49.2
GGGGCTGGAAACAGCCTC (.(((((....))))).) | -14.4 | 59.8
GGGGCTGGAAACAGCTCC ((.((((....)))).)) | -28.5 | 57.7
GGGGCTGGAAACGGCTCC ((.((.(....).)).)) | -38.7 | 48.6
GGGGGCGAAAGCCAACCC ((((((....)))..))) | -17.9 | 52.7
GGGGGCGAAAGCCCACCC ((((((....)))..))) | -10.1 | 57.3
GGGGGCGAAAGCCCGCCC ((((((....)))..))) | -9.36 | 55.6
GGGGGCGGAAACGCCTCC ((.((((....)))).)) | -24.1 | 66.7
GGGGGTCGAAAGACGCCC (((.(((....))).))) | -21.5 | 68.7

Sequence | folding enthalpy [1] [kcal/mol] | Tm [2] [°C]
GGGGGTGGAAACACCCTC (.(((((....))))).) | -16.7 | 64.5
GGGGGTGGAAACATCCCC ((((.((....)).)))) | -34.7 | 56.8
GGGGGTGGAAACGCTCCC (((.(.(....).).))) | -25.9 | 47.1
GGGGTACGAAAGTAGCCC (((.(((....))).))) | -42.7 | 67.7
GGGGTAGAAATACCCC ((((((....)))))) | -34.9 | 60.4
GGGGTAGCGAAAGCTCCC (((..(((....)))))) | -23.2 | 58.4
GGGGTAGGAAACTACCCC (((((((....))))))) | -25.7 | 67.2
GGGGTCGAAAGACGACCC ((((((....)))..))) | -19.6 | 61.8
GGGGTCGAAAGACGCCCC ((((((....)))..))) | -13 | 60.2
GGGGTCGAAAGACGGCCC ((((((....)))..))) | -22.1 | 48.9
GGGGTCGGAAACGACTCC ((.((((....)))).)) | -34.4 | 59.5
GGGGTCGGAAACGGCCTC (.((.((....)).)).) | -26.4 | 51.5
GGGGTGCGAAAGCATCCC (((.(((....))).))) | -28.5 | 68.4
GGGGTGGGAAACCACTCC ((.((((....)))).)) | -35.1 | 54.6
GGGGTGGGAAACCATCCC (((.(((....))).))) | -41.7 | 56.6
GGGGTGGGAAACTACCCC (((((.(....).))))) | -46.6 | 55.8
GGGGTGTCGAAAGACCCC (((..(((....)))))) | -30.4 | 58.7
GGGGTTCGAAAGAAACCC (((.(((....))).))) | -41.3 | 59.5
GGGGTTGGAAACAATCCC (((.(((....))).))) | -42.4 | 52.5
GGGGTTGGAAACGACTCC ((.((.(....).)).)) | -23.1 | 41.6
GGGGTTGGAAACGATCCC (((.(.(....).).))) | -23 | 39.1
